{"source": "ChEMBL document CHEMBL1153529", "about": "“Synthesis of fluorinated brassinosteroids based on alkene cross-metathesis and preliminary biological assessment” (J Med Chem, 2009)", "key": {"[1]": {"assay": "Inhibition of [35S]tert-butylbicyclo[ 2.2.2]phosphorothionate binding to GABAA receptor in Wistar rat brain membrane", "assay_type": "cell membranes", "summary_of_the_method": "(§1)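 Male Wistar rat brain membranes incubated 1 h at 37 °C with 2 nM [35S]TBPS and compound at 1 nM to 10 μM, in duplicates. IC50 estimated as the steroid concentration giving half-maximal inhibition of binding. Imax is the maximal suppression of binding.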"}, "[2]": {"species_on_record": "Rattus norvegicus", "assay": "Inhibition of [35S]tert-butylbicyclo[ 2.2.2]phosphorothionate binding to GABAA receptor in Wistar rat brain membrane relative to control", "assay_type": "cell membranes", "summary_of_the_method": "as §1"}, "[3]": {"species_on_record": "Rattus norvegicus", "assay": "Displacement of [35S]tert-butylbicyclo[ 2.2.2]phosphorothionate from GABAA receptor in Wistar rat brain membrane at 100 nM relative to control", "assay_type": "cell membranes", "summary_of_the_method": "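Membranes from male Wistar rat brain incubated 1 h at 37 °C with 2 nM [35S]TBPS and test compound at 100 nM. Binding expressed as % of buffer-only control samples. Mean ± SD of triplicates or quadruplicates. Kruskal-Wallis global test, then Mann-Whitney-Wilcoxon against control.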"}, "[4]": {"system": "Phaseolus vulgaris", "assay": "Brassinolide type activity in Phaseolus Vulgaris L., cv. Pinto assessed as difference of prolongation of second internode at 0.1 umol/L by second-internode bioassay relative to control", "assay_type": "functional", "summary_of_the_method": "(§2)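 Bean second-internode bioassay. Compound applied in lanolin; second-internode length measured 5 days after application. Activity taken as the difference in internode prolongation (mm) between treated and control plants. Reported concentrations were 10^-10, 10^-7 and 10^-12 mol/L. Mean ± SD.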"}, "[5]": {"system": "BJ", "assay": "Cytotoxicity against human BJ cells after 72 hrs by calcein-AM assay", "assay_type": "cell-based", "summary_of_the_method": "(§3)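 Human normal fibroblast BJ, T-lymphoblastic leukemia CEM and breast carcinoma MCF-7 cells exposed for 72 h to six serial 4-fold dilutions of compound. Surviving cell proportion read by calcein-AM assay and IC50 calculated. Mean ± SD of three independent experiments, each in triplicate. 28-Homocastasterone served as positive control.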"}, "[6]": {"system": "CCRF-CEM", "assay": "Cytotoxicity against human CEM cells after 72 hrs by calcein-AM assay", "assay_type": "functional, cell-based", "summary_of_the_method": "as §3"}, "[7]": {"system": "Phaseolus vulgaris", "assay": "Brassinolide type activity in Phaseolus Vulgaris L., cv. Pinto assessed as difference of prolongation of second internode at 1 pmol/L by second-internode bioassay relative to control", "assay_type": "functional", "summary_of_the_method": "as §2"}, "[8]": {"system": "MCF7", "assay": "Cytotoxicity against human MCF7 cells after 72 hrs by calcein-AM assay", "assay_type": "functional, cell-based", "settings": "MCF7, 72 h", "summary_of_the_method": "as §3"}}, "note": "Active and inactive are the calls of the source. No cut-off for these calls is given here.", "data": [{"compound": "CC(=O)[C@H]1CC[C@H]2[C@@H]3CC[C@H]4C[C@H](O)CC[C@]4(C)[C@H]3CC[C@]12C", "note": "[BREXANOLONE]", "values": [{"measurement": "IC50", "setting": "[1]", "value": 0.08, "unit": "µM"}, {"measurement": "Imax", "setting": "[2]", "value": 79, "unit": "%"}, {"measurement": "Activity", "setting": "[3]", "value": 56.2, "unit": "%"}]}, {"compound": "C[C@H]([C@@H](O)[C@H](O)CC(F)(C(F)(F)F)C(F)(F)F)[C@H]1CC[C@H]2[C@@H]3COC(=O)[C@H]4C[C@H](O)[C@H](O)C[C@]4(C)[C@H]3CC[C@]12C", "values": [{"measurement": "IC50", "setting": "[1]", "value": 0.1, "unit": "µM"}, {"measurement": "Activity", "setting": "[4]", "value": 15.9, "unit": "mm"}, {"measurement": "Imax", "setting": "[2]", "value": 59.4, "unit": "%"}, {"measurement": "Activity", "setting": "[3]", "value": 56.6, "unit": "%"}, {"measurement": "Activity", "setting": "[5]", "value": "Non-toxic"}, {"measurement": "IC50", "setting": "[6]", "value": "> 50", "unit": "µM"}, {"measurement": "Activity", "setting": "[7]", "value": 10.7, "unit": "mm"}, {"measurement": "IC50", "setting": "[8]", "value": "> 50", "unit": "µM"}]}, {"compound": "CC(C(O)C(O)CC(F)(F)C(F)(F)C(F)(F)C(F)(F)C(F)(F)C(F)(F)F)C1CCC2C3CC(=O)C4CC(O)C(O)CC4(C)C3CCC12C", "note": "(centres undefined)", "values": [{"measurement": "Activity", "setting": "[5]", "value": "Non-toxic"}, {"measurement": "IC50", "setting": "[6]", "value": "> 50", "unit": "µM"}, {"measurement": "IC50", "setting": "[8]", "value": "> 50", "unit": "µM"}]}, {"compound": "CC[C@@H](C(C)C)[C@@H](O)[C@H](O)[C@@H](C)[C@H]1CC[C@H]2[C@@H]3CC(=O)[C@H]4C[C@H](O)[C@H](O)C[C@]4(C)[C@H]3CC[C@]12C", "values": [{"measurement": "Activity", "setting": "[5]", "value": "Non-toxic"}, {"measurement": "IC50", "setting": "[6]", "value": 13, "unit": "µM"}, {"measurement": "IC50", "setting": "[8]", "value": "> 50", "unit": "µM"}]}, {"compound": "C[C@H]([C@@H](O)[C@H](O)CC(F)(C(F)(F)F)C(F)(F)F)[C@H]1CC[C@H]2[C@@H]3CC(=O)C4C[C@H](O)[C@H](O)C[C@]4(C)[C@H]3CC[C@]12C", "note": "(some centres undefined)", "values": [{"measurement": "Activity", "setting": "[5]", "value": "Non-toxic"}, {"measurement": "IC50", "setting": "[6]", "value": "> 50", "unit": "µM"}, {"measurement": "IC50", "setting": "[8]", "value": "> 50", "unit": "µM"}]}, {"compound": "C[C@H]([C@@H](O)[C@H](O)CC(F)(F)C(F)(F)C(F)(F)F)[C@H]1CC[C@H]2[C@@H]3COC(=O)[C@H]4C[C@H](O)[C@H](O)C[C@]4(C)[C@H]3CC[C@]12C", "values": [{"measurement": "Activity", "setting": "[4]", "value": "Active"}, {"measurement": "Activity", "setting": "[3]", "value": 95.1, "unit": "%"}, {"measurement": "Activity", "setting": "[5]", "value": "Non-toxic"}, {"measurement": "IC50", "setting": "[6]", "value": "> 50", "unit": "µM"}, {"measurement": "IC50", "setting": "[8]", "value": "> 50", "unit": "µM"}]}, {"compound": "C[C@H]([C@@H](O)[C@H](O)CC(F)(F)C(F)(F)C(F)(F)C(F)(F)C(F)(F)C(F)(F)F)[C@H]1CC[C@H]2[C@@H]3COC(=O)[C@H]4C[C@H](O)[C@H](O)C[C@]4(C)[C@H]3CC[C@]12C", "values": [{"measurement": "IC50", "setting": "[1]", "value": 0.9, "unit": "µM"}, {"measurement": "Imax", "setting": "[2]", "value": 57.9, "unit": "%"}, {"measurement": "Activity", "setting": "[3]", "value": 47.2, "unit": "%"}, {"measurement": "Activity", "setting": "[5]", "value": "Non-toxic"}, {"measurement": "IC50", "setting": "[6]", "value": "> 50", "unit": "µM"}, {"measurement": "IC50", "setting": "[8]", "value": "> 50", "unit": "µM"}]}, {"compound": "CC(C(O)C(O)CC(F)(F)C(F)(F)C(F)(F)F)C1CCC2C3CC(=O)C4CC(O)C(O)CC4(C)C3CCC12C", "note": "(centres undefined)", "values": [{"measurement": "Activity", "setting": "[5]", "value": "Non-toxic"}, {"measurement": "IC50", "setting": "[6]", "value": 35.3, "unit": "µM"}, {"measurement": "IC50", "setting": "[8]", "value": 48.2, "unit": "µM"}]}]}
